Source: PubChem BioAssay
MITF TRPM1 HTS: increases MITF-driven TRPM1 promoter luciferase signal; activation, % at 12.5 µM; 300,000 compounds, 0.75% hits; SK-MEL-5 TRPM1-promoter luciferase, 24 h; % of positive control, neutral wells = 0; AID 588334;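 active = mean activation of at least 80% with every replicate also reaching 80%; inconclusive = mean reaches 80% but some replicate falls short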;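 also: 0% = neutral control wells and 100% = parthenolide positive control wells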
Env fusion inh: HIV envelope-mediated fusion inhibition; AID 651610; inhibition, % at 12.3 µM; 360,000 compounds, 1.1% hits; HeLa-JRFL Env/CEM21 cell fusion, luciferase;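 active = mean replicate inhibition score of at least 50 and every replicate individually at or above 50; inconclusive = only one of the two criteria met; inactive = mean below 50 and not all replicates reaching 50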;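 also: 0% = plate neutral controls and 100% = maraviroc near 300 nM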
ERAP1 inh: inhibitors of human ERAP1 aminopeptidase | Q9NZ08 | inhibition, % at 10.7 µM | 340,000 compounds, 0.15% hits | recombinant ERAP1, Leu-AMC fluorescence, 60 min;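 active = mean replicate inhibition of at least 30%, or all replicates individually reaching that 30% level; inactive = mean below 30% and not every replicate reaching it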;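 also: 0% = neutral control wells and 100% = L-leucinethiol positive control wells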
Target sequence (Q9NZ08 whole entry, looked up): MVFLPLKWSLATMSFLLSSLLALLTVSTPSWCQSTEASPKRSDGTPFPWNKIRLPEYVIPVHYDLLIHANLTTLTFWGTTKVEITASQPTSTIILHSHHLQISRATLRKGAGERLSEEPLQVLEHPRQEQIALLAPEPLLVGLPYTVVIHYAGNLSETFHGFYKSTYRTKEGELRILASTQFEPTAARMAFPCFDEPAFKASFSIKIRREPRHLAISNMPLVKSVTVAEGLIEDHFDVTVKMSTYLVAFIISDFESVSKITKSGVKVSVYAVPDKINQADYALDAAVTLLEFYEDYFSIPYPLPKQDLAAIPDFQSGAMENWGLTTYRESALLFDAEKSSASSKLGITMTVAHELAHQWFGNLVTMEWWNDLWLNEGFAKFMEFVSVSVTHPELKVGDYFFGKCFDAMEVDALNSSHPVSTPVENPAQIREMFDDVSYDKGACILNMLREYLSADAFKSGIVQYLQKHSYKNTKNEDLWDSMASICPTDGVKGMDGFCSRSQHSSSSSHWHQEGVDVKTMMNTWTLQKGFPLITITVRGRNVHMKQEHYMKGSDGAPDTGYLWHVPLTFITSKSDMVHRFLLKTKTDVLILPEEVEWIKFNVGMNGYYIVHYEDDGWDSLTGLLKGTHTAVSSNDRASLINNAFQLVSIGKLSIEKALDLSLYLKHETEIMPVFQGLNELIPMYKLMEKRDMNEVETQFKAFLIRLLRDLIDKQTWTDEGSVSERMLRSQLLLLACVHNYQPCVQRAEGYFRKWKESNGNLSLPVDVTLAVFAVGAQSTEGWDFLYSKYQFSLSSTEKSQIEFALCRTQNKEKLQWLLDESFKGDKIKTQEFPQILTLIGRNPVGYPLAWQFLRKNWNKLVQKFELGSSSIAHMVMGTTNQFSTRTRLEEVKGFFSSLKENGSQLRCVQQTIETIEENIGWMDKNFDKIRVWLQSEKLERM
Wnt bcat act: activates Wnt/beta-catenin signaling in a reporter cell assay; activator, plate reader; activation, % at 9.35 µM; 300,000 compounds, 1.2% hits; AID 743398; in the data active = activation above about 30%, passing the limit was not always enough; inconclusive = no clear call, values can overlap the other calls;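 also: 0% = neutral control wells and 100% = positive control wells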
Cneo AK release: causes C. neoformans cell lysis | adenylate kinase release luminescence, 4 h; normalised: neutral wells 0, clomiphene wells 100 | lysis activity, % at 15 µM | 360,000 compounds, 0.2% hits;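 active = mean lysis activity across replicates of at least 80%, whatever share of replicates individually reach that level; inactive = mean lysis activity below 80%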
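Assay system: log-phase C. neoformans yeast / Quantity: yeast cell density of 5 × 10^6 cells/mL / Medium: fresh YPD growth medium / Compound: single dose / Timing: static 4 h at 37 °C with compound, 1 h detection / Measured by: adenylate kinase release luminescence / Read-out: lysis from increased AK signal / Benchmarks: Clomiphene as positive lysis control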
esBAF inh: blocks esBAF chromatin remodeling in mouse ES cells; 350,000 compounds, 2% hits; Bmi1-luciferase knock-in reporter, 24 h; 100% = twice the neutral-well signal; reporter increase, % at 12.5 µM; in the data active = activation above about 40%; inconclusive = no clear call, values can overlap the other calls;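 also: 0% = median of the plate's neutral control wells and 100% = double that signal; a rise in the Bmi1 reporter signal indicates esBAF inhibition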
An asterisk follows results filed as active; [ ] = another dose, or the depositor's remark. Hits are enriched below; roughly 3.5% of the tested compounds scored in any of these assays.

For CNc1cncc(-c2ccc(OC)cc2)n1 the results were Env fusion inh -9, ERAP1 inh -10, Wnt bcat act 2, Cneo AK release -1 and esBAF inh 41*.
For COCC(=O)N1C[C@@H](C)[C@@H](OC)CN(C)C(=O)c2ccc(NC(=O)C3CCC3)cc2OC[C@@H]1C the results were ERAP1 inh -3, Cneo AK release -2 and esBAF inh 2.
For C[C@H](CO)N1C[C@H](C)[C@H](CN(C)C(=O)Nc2ccccc2F)Oc2ncc(-c3ccccc3)cc2C1=O the results were Env fusion inh -19[16.7 µM], ERAP1 inh -7, Cneo AK release 1 and esBAF inh 5.
C[C@H](CO)N1C[C@H](C)[C@H](CN(C)Cc2ccncc2)Oc2ccc(NC(=O)NC3CCCCC3)cc2C1=O was read as Env fusion inh 7[16.7 µM], ERAP1 inh 1, Cneo AK release 4 and esBAF inh -2.
Fc1ccc(-c2nc3nc4ccccc4nc3n2Cc2ccco2)cc1 was read as MITF TRPM1 HTS 37, Env fusion inh -44, Wnt bcat act inconclusive, Cneo AK release -1 and esBAF inh 64*.
Screening C(/C=C/c1ccccc1)=N/N1CCN(c2ccccc2)CC1 returned MITF TRPM1 HTS 94*, Env fusion inh -85, Wnt bcat act -1, Cneo AK release 1 and esBAF inh inconclusive.
CNC[C@H]1OCCCC[C@@H](C)Oc2ccc(NC(=O)c3ccncc3)cc2C(=O)N([C@@H](C)CO)C[C@@H]1C was read as Env fusion inh 11[16.7 µM], ERAP1 inh 0, Cneo AK release -1 and esBAF inh -2.
For COc1ccccc1NC(=O)N1CCCCN2[C@H](CO)[C@H](c3ccc(-c4cccc(C#N)c4)cc3)[C@@H]2C1 the results were ERAP1 inh 1, Cneo AK release 1 and esBAF inh -2.
Screening CCCCC(=O)Nc1ccc(C(=O)c2ccccc2)cc1 returned MITF TRPM1 HTS 23, Env fusion inh 0, ERAP1 inh 5, Wnt bcat act -4, Cneo AK release 7 and esBAF inh 49*.
`CCOc1ccc(/C=N/NC(=O)c2ccccc2O)cc1CN1CC2CC(C1)c1cccc(=O)n1C2` (centres undefined) gave MITF TRPM1 HTS 1, ERAP1 inh 1, Wnt bcat act 1, Cneo AK release -1 and esBAF inh 57*.
`CCOC(=O)c1c(C)oc2c1c(C=NCC1CCCO1)c(O)c1ccccc12` (centres undefined) gave MITF TRPM1 HTS 1, Env fusion inh 4, Wnt bcat act 3, Cneo AK release 5 and esBAF inh -6.
`CN(C(=O)c1ccc(Oc2ccc([N+](=O)[O-])cc2)cc1)C1CCCCC1` gave MITF TRPM1 HTS -7, Env fusion inh 59*, ERAP1 inh 2, Wnt bcat act 1, Cneo AK release 2 and esBAF inh -4.
Screening O=C(c1ccccc1)c1ccc2cc(O)ccc2c1 returned MITF TRPM1 HTS 47, Env fusion inh -39, ERAP1 inh 1, Wnt bcat act 20 and esBAF inh 55*.
Screening COc1ccc(-c2cn3c(C)c(C(=O)Nc4cccc(NC(C)=O)c4)sc3n2)cc1 returned Env fusion inh 71*, Cneo AK release -2 and esBAF inh 31.
COc1ccc(S(=O)(=O)Nc2ccc3c(c2)C(=O)N([C@H](C)CO)C[C@H](C)[C@H](CN(C)C(=O)Nc2ccccc2)O3)cc1 was read as Env fusion inh -6[16.7 µM], ERAP1 inh -4, Cneo AK release 90* and esBAF inh 3.
Screening COc1ccc(-c2ccc(-c3noc(C(C)C)n3)c(OC)n2)cc1 returned MITF TRPM1 HTS 64, Cneo AK release 1 and esBAF inh 35.
`Cc1noc(C)c1NC(=O)Nc1ccc2c(c1)CC(=O)N([C@H](C)CO)C[C@H](C)[C@H](CN(C)S(=O)(=O)c1cn(C)cn1)O2` gave Env fusion inh 14[16.7 µM], Cneo AK release 0 and esBAF inh 5.
For N#C[C@H]1[C@@H](c2ccccc2)[C@@H](CO)N1C(=O)Cc1ccccc1 the results were Env fusion inh -4[16.7 µM], ERAP1 inh 1, Cneo AK release 101* and esBAF inh 9.
`C/C=C/c1ccc2c(c1)O[C@@H](CN(C)C(=O)CN1CCOCC1)[C@@H](C)CN([C@H](C)CO)S2(=O)=O` gave Env fusion inh 18[16.7 µM], ERAP1 inh -8, Cneo AK release 0 and esBAF inh -7.
`O=C(O)C/C(=C\c1cccc(NC(=O)c2ccccc2Cl)c1)c1nc2ccccc2s1` gave MITF TRPM1 HTS 7, Env fusion inh -14, ERAP1 inh -1, Wnt bcat act -6, Cneo AK release 112* and esBAF inh 10.
`COc1ccc(CNC(=O)C[C@H]2CC[C@H]3[C@@H](COc4ccc(NC(=O)C5CC5)cc4C(=O)N3C)O2)cc1` gave Env fusion inh -4[16.7 µM], ERAP1 inh 0, Cneo AK release 91* and esBAF inh 0.
CCOC(=O)c1c(NC(=O)Nc2ccc(Cl)cc2)sc(C)c1C was read as MITF TRPM1 HTS -4, Env fusion inh -20, Wnt bcat act -8, Cneo AK release 0 and esBAF inh -5.
For O=C(c1cccc(F)c1)N1CC[C@@H]2[C@H]1c1cc(C#Cc3ccc(F)cc3)ccc1N[C@@H]2CO the results were ERAP1 inh 1, Cneo AK release 4 and esBAF inh 1.
Screening COc1ccccc1-c1ccc([C@H]2[C@@H](CO)N(C(=O)NC3CCCCC3)[C@H]2C#N)cc1 returned Env fusion inh 6[16.7 µM], ERAP1 inh 0, Cneo AK release 0 and esBAF inh 59*.
Screening Cc1ccc(C(=O)NN=Cc2ccc3c(c2)OCO3)cc1 returned MITF TRPM1 HTS 45, Env fusion inh inconclusive, ERAP1 inh 1, Wnt bcat act 9, Cneo AK release -1 and esBAF inh 48*.
COc1ccc(CCNc2ccc(N3C(=O)CC(C)C3=O)cc2[N+](=O)[O-])cc1 (centres undefined) was read as MITF TRPM1 HTS -14, Env fusion inh -3, ERAP1 inh -1 and Wnt bcat act -3.
For O=C(Cc1cccc2ccccc12)NCC(=O)N1CCN(CC(=O)Nc2ccc(F)cc2)CC1 the results were Env fusion inh 65*, ERAP1 inh 2, Wnt bcat act -2, Cneo AK release 0 and esBAF inh -5.
For CCOC(=O)C1=C(C)Nc2ccc(C)cc2S1 the results were MITF TRPM1 HTS -8, Env fusion inh -110, Wnt bcat act 12 and Cneo AK release -2.
`COc1ccc(C(=O)CN2Cc3ccccc3C2=N)cc1` gave Env fusion inh -85 and Wnt bcat act 42*.
For CCc1ccccc1NC(=S)N1N=CCC1c1ccccc1 (centres undefined) the results were MITF TRPM1 HTS 26, Env fusion inh -4, ERAP1 inh -2, Wnt bcat act 2, Cneo AK release 1 and esBAF inh 12.
Screening Cc1ccc(NC(=O)N(C2=NCC(C)S2)c2ccccc2)cc1 (centres undefined) returned MITF TRPM1 HTS inconclusive, Env fusion inh -27, Cneo AK release -1 and esBAF inh 43*.
Screening COc1ccc(NC(=O)c2cccs2)cc1 returned MITF TRPM1 HTS 56 and Cneo AK release 0.
